{
  "source": "ChEMBL document CHEMBL5579886",
  "about": "“Selective Degradation of MLK3 by a Novel CEP1347-VHL-02 PROTAC Compound Limits the Oncogenic Potential of TNBC” (J Med Chem, 2024)",
  "key": {"[1]": {"target": "T1, von Hippel-Lindau disease tumor suppressor/Mitogen-activated protein kinase kinase kinase 11 (Homo sapiens, UniProt Q16584+P40337)", "T1 sequence (P40337 whole entry, looked up)": "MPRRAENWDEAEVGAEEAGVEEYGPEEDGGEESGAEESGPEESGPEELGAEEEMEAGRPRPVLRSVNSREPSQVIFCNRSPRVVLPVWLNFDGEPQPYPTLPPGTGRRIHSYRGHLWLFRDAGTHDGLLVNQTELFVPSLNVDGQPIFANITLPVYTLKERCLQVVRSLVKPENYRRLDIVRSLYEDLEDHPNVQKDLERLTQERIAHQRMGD", "T1 sequence (Q16584 whole entry, looked up)": "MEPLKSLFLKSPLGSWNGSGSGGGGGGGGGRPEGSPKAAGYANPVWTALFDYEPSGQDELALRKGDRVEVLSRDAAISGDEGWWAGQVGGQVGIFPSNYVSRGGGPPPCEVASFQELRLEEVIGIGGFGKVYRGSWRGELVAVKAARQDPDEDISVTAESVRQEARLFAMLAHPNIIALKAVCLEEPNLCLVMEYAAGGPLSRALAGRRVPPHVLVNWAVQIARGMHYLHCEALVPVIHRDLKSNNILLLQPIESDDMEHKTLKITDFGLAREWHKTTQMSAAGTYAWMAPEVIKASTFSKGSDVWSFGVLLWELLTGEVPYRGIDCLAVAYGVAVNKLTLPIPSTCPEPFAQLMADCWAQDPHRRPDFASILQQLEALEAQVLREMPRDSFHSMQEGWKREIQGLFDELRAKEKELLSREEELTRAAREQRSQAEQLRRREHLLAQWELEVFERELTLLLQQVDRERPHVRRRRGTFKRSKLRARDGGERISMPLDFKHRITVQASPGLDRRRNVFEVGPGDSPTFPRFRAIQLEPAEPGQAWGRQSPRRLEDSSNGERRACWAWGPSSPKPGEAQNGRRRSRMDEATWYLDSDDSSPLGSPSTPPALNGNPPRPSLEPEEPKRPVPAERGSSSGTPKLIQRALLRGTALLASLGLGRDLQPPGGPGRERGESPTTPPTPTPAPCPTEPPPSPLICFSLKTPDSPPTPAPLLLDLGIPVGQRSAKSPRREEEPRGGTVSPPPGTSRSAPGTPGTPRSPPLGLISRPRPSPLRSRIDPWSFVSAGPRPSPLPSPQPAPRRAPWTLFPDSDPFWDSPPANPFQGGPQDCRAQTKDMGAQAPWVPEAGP", "assay": "PROTAC activity at VHL/DOX-inducible MLK3 (unknown origin) overexpressed in human A-375 cells assessed as protein degradation at 0.1 uM incubated for 24 hrs by immunoblot analysis", "assay_type": "cell-based", "method_in_brief": "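A375 cells with DOX-inducible MLK3 were seeded at 100 000/well and induced with 1 μg/mL DOX for 24 h. Eight VHL-based PROTACs were then tested at 0.1–5 μM for 24 h, with DMSO as control. MLK3 was detected by ECL immunoblot of RIPA lysates, normalised to GAPDH or β-actin.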"}, "[2]": {"target": "T1, von Hippel-Lindau disease tumor suppressor/Mitogen-activated protein kinase kinase kinase 11", "assay": "PROTAC activity at VHL/DOX-inducible MLK3 (unknown origin) overexpressed in human HCC1806 cells assessed as protein degradation at 0.5 uM measured after 2 hrs by immunoblot analysis relative to control", "assay_type": "cell-based", "method_in_brief": "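HCC1806 cells with DOX-inducible MLK3 were induced with 1 μg/mL DOX for 24 h, then treated at 0.5 μM for times from 2 to 24 h, with DMSO as control. MLK3 was measured by immunoblot of RIPA lysates with ECL detection.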"}, "[3]": {"target": "T1, von Hippel-Lindau disease tumor suppressor/Mitogen-activated protein kinase kinase kinase 11", "assay": "PROTAC activity at VHL/DOX-inducible MLK3 (unknown origin) overexpressed in carfilzomib-treated human HCC1806 cells assessed as protein degradation at 0.25 to 1 uM measured after 7 hrs by immunoblot analysis", "assay_type": "cell-based", "conditions": "dose 0.25-1 µM", "method_in_brief": "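HCC1806 cells with DOX-inducible MLK3 were induced with 1 μg/mL DOX for 24 h. They were pretreated with 1 μM carfilzomib (proteasome inhibitor) for 1 h, then with PROTAC at 0.25–1 μM for 7 h, with DMSO as control. MLK3 was assessed by ECL immunoblot.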"}, "[4]": {"target": "T1, von Hippel-Lindau disease tumor suppressor/Mitogen-activated protein kinase kinase kinase 11", "assay": "PROTAC activity at VHL/MLK3 in human MCF7 cells assessed as protein degradation measured after 4 to 48 hrs by Western blot analysis", "assay_type": "cell-based", "conditions": "dose 1.0 µM, time 4-48 hrs", "method_in_brief": "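MCF-7 and MDA-MB-468 cells were seeded at 100 000/well and treated with 1 μM PROTAC for 4–48 h, with DMSO as control. MLK3 was quantified by immunoblot as percent remaining, and t1/2 of degradation was derived from the time course.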"}, "[5]": {"target": "T1, von Hippel-Lindau disease tumor suppressor/Mitogen-activated protein kinase kinase kinase 11", "assay": "PROTAC activity at VHL/MLK3 in human MDA-MB-468 cells assessed as protein degradation at 1 uM by Western blot analysis", "assay_type": "cell-based", "conditions": "time 4-48 hrs, TDE = time-dependent effect"}, "[6]": {"target": "T1, von Hippel-Lindau disease tumor suppressor/Mitogen-activated protein kinase kinase kinase 11", "assay": "PROTAC activity at VHL/MLK3 in human MDA-MB-468 cells assessed as half life of protein degradation at 1 uM by Western blot analysis", "assay_type": "cell-based", "method_in_brief": "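Endogenous MLK3: cells seeded at 100 000/well, treated next day with 1 μM PROTAC for 4–48 h, DMSO control; immunoblot with GAPDH or β-actin loading control. Remaining MLK3 quantified over time and t1/2 derived.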"}, "MDA-MB-468 [7]": {"system": "MDA-MB-468", "assay": "Effect on MLK3 mRNA level in human MDA-MB-468 cells at 1 uM measured after 24 hrs by RT-qPCR analysis", "assay_type": "functional, cell-based", "method_in_brief": "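Total RNA extracted from MCF-7 and MDA-MB-468 cells 24 h after PROTAC treatment, purity and concentration checked spectrophotometrically, reverse transcribed to cDNA and MLK3 transcript quantified by RT-qPCR.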"}, "[8]": {"target": "T1, von Hippel-Lindau disease tumor suppressor/Mitogen-activated protein kinase kinase kinase 11", "assay": "PROTAC activity at VHL/MLK3 in human MCF7 cells assessed as protein degradation at 1 uM measured after 24 hrs by immunoblot analysis", "assay_type": "cell-based", "method_in_brief": "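MCF-7 and MDA-MB-468 cells were treated for 24 h across 0.1–5 μM, with DMSO as control. MLK3 was immunoblotted and quantified as percent remaining versus concentration, from which DC50 and Dmax were derived.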"}, "[9]": {"target": "von Hippel-Lindau disease tumor suppressor/Mitogen-activated protein kinase kinase kinase 10 (Homo sapiens) (UniProt Q02779+P40337)", "sequence (P40337 whole entry, looked up)": "as the sequence (P40337 whole entry, looked up) above", "sequence (Q02779 whole entry, looked up)": "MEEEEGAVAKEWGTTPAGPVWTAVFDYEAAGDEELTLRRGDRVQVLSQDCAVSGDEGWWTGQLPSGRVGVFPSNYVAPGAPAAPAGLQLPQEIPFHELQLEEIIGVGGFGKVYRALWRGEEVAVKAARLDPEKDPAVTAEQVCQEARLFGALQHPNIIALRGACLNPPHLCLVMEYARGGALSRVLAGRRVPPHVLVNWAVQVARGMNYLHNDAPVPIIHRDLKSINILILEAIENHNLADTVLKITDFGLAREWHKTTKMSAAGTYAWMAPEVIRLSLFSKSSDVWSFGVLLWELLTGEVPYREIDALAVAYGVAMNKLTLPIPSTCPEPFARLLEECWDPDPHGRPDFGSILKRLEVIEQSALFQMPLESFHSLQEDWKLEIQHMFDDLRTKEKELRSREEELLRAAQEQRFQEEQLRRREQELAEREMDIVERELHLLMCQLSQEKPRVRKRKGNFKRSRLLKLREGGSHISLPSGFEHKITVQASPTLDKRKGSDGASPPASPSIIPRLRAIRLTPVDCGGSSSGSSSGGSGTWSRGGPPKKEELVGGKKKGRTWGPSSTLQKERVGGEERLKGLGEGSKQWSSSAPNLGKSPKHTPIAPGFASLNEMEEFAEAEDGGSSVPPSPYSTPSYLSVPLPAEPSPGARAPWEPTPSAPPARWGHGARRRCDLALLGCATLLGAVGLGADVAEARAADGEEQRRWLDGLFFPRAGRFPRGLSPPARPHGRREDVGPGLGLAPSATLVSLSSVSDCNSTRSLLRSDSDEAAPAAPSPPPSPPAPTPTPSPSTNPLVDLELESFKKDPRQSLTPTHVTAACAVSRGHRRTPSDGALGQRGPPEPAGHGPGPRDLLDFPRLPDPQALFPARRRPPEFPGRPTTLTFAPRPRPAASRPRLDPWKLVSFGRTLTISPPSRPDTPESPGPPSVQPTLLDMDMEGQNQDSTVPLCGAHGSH", "assay": "PROTAC activity at VHL/MLK2 in human MCF7 cells assessed as protein degradation at 1 uM incubated for 24 hrs by immunoblot analysis", "assay_type": "cell-based", "method_in_brief": "(§1)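 Endogenous MLK1, MLK2 or MLK4 levels in MCF-7 and MDA-MB-468 cells. Cells were grown in high-glucose DMEM with 10% FBS, seeded at 100 000 cells/well and treated the next day for 24 h, with DMSO as control. Lysis was in RIPA with protease inhibitor, followed by 10% SDS-PAGE, nitrocellulose transfer and ECL immunoblot with GAPDH or β-actin as loading control.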"}, "[10]": {"target": "von Hippel-Lindau disease tumor suppressor/Mitogen-activated protein kinase kinase kinase 21 (Homo sapiens) (UniProt P40337+Q5TCX8)", "sequence (P40337 whole entry, looked up)": "as the sequence (P40337 whole entry, looked up) above", "sequence (Q5TCX8 whole entry, looked up)": "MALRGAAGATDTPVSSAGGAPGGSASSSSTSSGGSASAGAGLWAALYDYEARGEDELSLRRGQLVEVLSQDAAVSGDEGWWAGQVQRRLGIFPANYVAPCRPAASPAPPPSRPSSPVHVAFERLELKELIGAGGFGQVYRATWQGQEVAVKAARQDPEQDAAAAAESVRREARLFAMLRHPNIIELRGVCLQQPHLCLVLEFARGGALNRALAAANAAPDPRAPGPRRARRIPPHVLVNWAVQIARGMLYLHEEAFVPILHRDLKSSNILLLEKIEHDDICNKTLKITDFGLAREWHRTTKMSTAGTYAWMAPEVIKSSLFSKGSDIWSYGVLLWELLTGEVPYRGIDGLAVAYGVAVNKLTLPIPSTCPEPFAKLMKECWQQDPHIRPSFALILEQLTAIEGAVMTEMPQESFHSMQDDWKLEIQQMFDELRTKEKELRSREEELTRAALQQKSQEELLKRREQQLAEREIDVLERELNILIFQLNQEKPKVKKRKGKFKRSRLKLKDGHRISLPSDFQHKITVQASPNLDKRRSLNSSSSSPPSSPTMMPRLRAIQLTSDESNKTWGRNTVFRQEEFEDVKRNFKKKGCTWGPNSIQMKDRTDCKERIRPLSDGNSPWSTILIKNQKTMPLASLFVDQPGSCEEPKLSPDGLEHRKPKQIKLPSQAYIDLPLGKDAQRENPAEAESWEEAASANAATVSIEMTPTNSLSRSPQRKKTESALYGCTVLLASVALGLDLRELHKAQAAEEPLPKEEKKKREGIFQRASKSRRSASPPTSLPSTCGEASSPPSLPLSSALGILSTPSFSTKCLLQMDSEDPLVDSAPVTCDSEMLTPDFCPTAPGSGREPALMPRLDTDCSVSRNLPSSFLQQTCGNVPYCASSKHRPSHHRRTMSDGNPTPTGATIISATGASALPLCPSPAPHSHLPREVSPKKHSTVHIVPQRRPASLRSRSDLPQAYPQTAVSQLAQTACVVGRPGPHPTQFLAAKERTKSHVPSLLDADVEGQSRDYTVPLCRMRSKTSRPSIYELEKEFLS", "assay": "PROTAC activity at VHL/MLK4 in human MCF7 cells assessed as protein degradation at 1 uM incubated for 24 hrs by immunoblot analysis", "assay_type": "cell-based", "method_in_brief": "as §1"}, "MDA-MB-468 [11]": {"system": "MDA-MB-468", "assay": "Inhibition of colony formation in human MDA-MB-468 cells at 1 uM incubated for 15 days by crystal violet staining based analysis", "assay_type": "functional, cell-based", "conditions": "time 15.0 day", "method_in_brief": "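5000 cells per 6 cm plate in triplicate with 1 μM PROTAC or DMSO, medium changed every 5 days; colonies stained with crystal violet after 14–15 days. Three independent experiments, mean ± SD, unpaired t-test against control.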"}, "MCF7 [12]": {"system": "MCF7", "assay": "Inhibition of colony formation in human MCF7 cells harboring siMLK3 by crystal violet staining based analysis", "assay_type": "functional, cell-based", "method_in_brief": "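MCF-7 or MDA-MB-468 seeded at 10 000 cells/well, transfected next day with MAP3K11 SMARTpool siRNA or nontargeting control siRNA; crystal violet staining 7 days after transfection. Knockdown confirmed by immunoblot.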"}, "MDA-MB-468 [13]": {"system": "MDA-MB-468", "assay": "Growth inhibition of human MDA-MB-468 cell spheroids in low-attachment surface at 1 uM incubated for 10 days", "assay_type": "functional, cell-based", "conditions": "time 10.0 day", "method_in_brief": "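Cells grown 10 days in low-attachment surface plates in medium containing 1 μM PROTAC or DMSO; spheroid growth assessed.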"}, "MCF7 [14]": {"system": "MCF7", "assay": "Growth inhibition of human MCF7 cell spheroids in hydrogel at 1 uM incubated for 10 days", "assay_type": "functional, cell-based", "conditions": "time 10.0 day", "method_in_brief": "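4000 cells plated on top of hydrogels and grown 10 days with 1 μM PROTAC or DMSO; spheroid formation and size scored.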"}, "MDA-MB-468 [15]": {"system": "MDA-MB-468", "assay": "Induction of cell cycle arrest at G2/M phase in human MDA-MB-468 cells at 1 uM measured after 48 hrs by PI staining based flow cytometry", "assay_type": "functional", "method_in_brief": "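Cells seeded at 50 000/well, exposed to 1 μM PROTAC or DMSO for 48 h, trypsinized, fixed in ice-cold methanol and held at –20 °C; next day stained with PI/RNase solution and read by flow cytometry. Two independent experiments.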"}, "MDA-MB-468 [16]": {"system": "MDA-MB-468", "assay": "Inhibition of cell migration in human MDA-MB-468 cells at 1 uM incubated for 24 hrs by transwell assay", "assay_type": "functional, cell-based", "method_in_brief": "(§2)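 Boyden inserts, 8 μm pores: 200 000 cells in serum-free DMEM with 1 μM PROTAC or DMSO, 20% FBS DMEM below as chemoattractant, 24 h at 37 °C, 5% CO2. Migrated cells fixed, crystal violet stained and counted by image analysis; at least three repeats.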"}, "MCF7 [17]": {"system": "MCF7", "assay": "Inhibition of cell migration in human MCF7 cells at 1 uM incubated for 24 hrs by transwell assay", "assay_type": "functional, cell-based", "method_in_brief": "as §2"}},
  "note": "The source made the active and inactive calls. The calls are words filed in the database; no cut-off is given here.",
  "data": [
    {"smiles": "CCSCc1ccc2c(c1)c1c3c(c4c5cc(CSCC)ccc5n5c4c1n2[C@H]1C[C@](O)(C(=O)NCCOCCOCCOCC(=O)N[C@H](C(=O)N2C[C@H](O)C[C@H]2C(=O)N[C@@H](C)c2ccc(-c4scnc4C)cc2)C(C)(C)C)[C@]5(C)O1)CNC3=O", "values": [
      {"measurement": "Activity", "setting": "[1]", "value": "Active"},
      {"measurement": "Activity", "setting": "[2]", "value": 100, "unit": "%"},
      {"measurement": "Activity", "setting": "[3]", "value": "inactive"},
      {"measurement": "Activity", "setting": "[4]", "value": "Dose-Dependent Effect"},
      {"measurement": "Activity", "setting": "[5]", "value": "Tde"},
      {"measurement": "T1/2", "setting": "[6]", "value": 4, "unit": "h"},
      {"measurement": "Activity", "setting": "MDA-MB-468 [7]", "value": "inactive"},
      {"measurement": "Activity", "setting": "[8]", "value": "Active"},
      {"measurement": "Activity", "setting": "[9]", "value": "inactive"},
      {"measurement": "Activity", "setting": "[10]", "value": "inactive"},
      {"measurement": "inhibition", "setting": "MDA-MB-468 [11]", "value": "Active"},
      {"measurement": "inhibition", "setting": "MCF7 [12]", "value": "inactive"},
      {"measurement": "growth inhibition (GI)", "setting": "MDA-MB-468 [13]", "value": "Active"},
      {"measurement": "growth inhibition (GI)", "setting": "MCF7 [14]", "value": "inactive"},
      {"measurement": "Activity", "setting": "MDA-MB-468 [15]", "value": "Active"},
      {"measurement": "inhibition", "setting": "MDA-MB-468 [16]", "value": "Active"},
      {"measurement": "inhibition", "setting": "MCF7 [17]", "value": "inactive"}
    ]}
  ]
}
